Calls of active or inactive are those of the source. The calls are words filed in the database; no cut-off is given here.
Experiments:
[1] = target: Ribosomal protein S6 kinase alpha-3 (Homo sapiens, UniProt P51812); test: Inhibition of human recombinant RSK2 (2 to end residues) using KKKNRTLSVA as substrate incubated for 40 mins in presence of [gamma33P-ATP] by radiometric scintillation counting analysis
Outline: (§1)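 Radiometric kinase assay run as an external profiling service, with ATP at the Km of each kinase. IC50 values are means of two independent experiments.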

MIA PaCa-2 = test: Antiproliferative activity against human MIA PaCa-2 cells assessed as reduction in cell viability incubated for 72 hrs by MTT assay; type: functional, cell-based; settings: MIA PaCa-2, 72 h
Outline: (§2)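 MTT viability assay. ATCC cell lines were grown in designated medium with 10% FBS at 37 °C, 5% CO2. Cells seeded at 1500−30000 per well and incubated 24 h, then exposed to compound (0−10 μg/mL) for 72 h. MTT added for 2−4 h. Formazan dissolved in DMSO (adherent) or acidified SDS overnight (suspension), absorbance read at 570 nm. Triplicates; IC50 calculated.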

[2] = target: Fibroblast growth factor receptor 2 (Homo sapiens, UniProt P21802, N549H); test: Inhibition of human recombinant FGFR2 N549H mutant (456 to 770 residues) using GGEEEEYFELVKKKK as substrate incubated for 40 mins in presence of [gamma33P-ATP] by radiometric scintillation counting analysis
MDA-MB-231 [3] = test: Induction of apoptosis in human MDA-MB-231 cells assessed as early apoptotic cells at 0.01 uM incubated for 24 hrs by annexin V-FITC and propidium iodide staining based flow cytometry analysis (reference value: 2 %); type: functional
[4] = Toxicity against SCID mouse xenografted with human MDA-MB-231 cells assessed as change in body weight at 10 to 40 mg/kg, po QD for 21 days and measured every 3 days; type: organism-based; settings: in vivo, 504 h, dose 10-40 mg/kg/day, time 21 day
Outline: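 Exponential-phase cells washed and injected subcutaneously (5 × 10^6 cells in 100 μL) into 5–6-week SCID mice. At 150–200 mm3, mice randomised to groups of 6. Oral dosing daily in water with 25% PEG400 and 5% DMSO; paclitaxel 10 mg/kg weekly by tail vein. Body weight measured every 3 days and side effects checked daily.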

Mus musculus = test: In vivo inhibition of ERK in SCID mouse xenografted with human MDA-MB-231 cells assessed as reduction in phosphorylation of ERK in tumor tissue at 40 mg/kg, po QD for 21 days by immunohistochemical analysis; type: functional, organism-based; settings: dose 40.0 mg/kg/day, time 21.0 day
Outline: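 Tumors taken from xenografted SCID mice dosed orally at 40 mg/kg/q.d. or given control; mice euthanized at set times. Tumors formalin-fixed and paraffin-embedded, stained by immunohistochemistry for phospho-proteins, and imaged by light microscopy.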

MDA-MB-415 = test: Antiproliferative activity against human MDA-MB-415 cells assessed as reduction in cell viability incubated for 72 hrs by MTT assay; type: functional, cell-based; settings: MDA-MB-415, 72 h; outline: as §2
[5] = target: BDNF/NT-3 growth factors receptor (Homo sapiens, UniProt Q16620); test: Inhibition of human recombinant TRKB (455 to end residues) using poly(Glu,Tyr)4:1 as substrate incubated for 40 mins in presence of [gamma33P-ATP] by radiometric scintillation counting analysis
HT-29 = test: Antiproliferative activity against human HT-29 cells assessed as reduction in cell viability incubated for 72 hrs by MTT assay; type: functional, cell-based; settings: HT-29, 72 h; outline: as §2
[6] = Inhibition of human recombinant EGFR T790M/L858R mutant (696 to end residues) using GGMEDIYFEFMGGKKK as substrate incubated for 40 mins in presence of [gamma33P-ATP] by radiometric scintillation counting analysis; outline: as §1
[7] = AUC (0 to t) in Sprague-Dawley rat at 10 mg/kg, po administered via gavage by LC-MS analysis; type: ADME, organism-based; design: dose 10 mg/kg; settings: in vivo
PC-9 = test: Antiproliferative activity against human PC-9 cells assessed as reduction in cell viability incubated for 72 hrs by MTT assay; type: functional, cell-based; settings: PC-9, 72 h; outline: as §2
[8] = Toxicity in SCID mouse xenografted with MDA-MB-231 cells assessed as animal death at 40 mg/kg, po qd for 15 days; type: organism-based; settings: in vivo, dose 40 mg/kg/day, time 15 day, read-out: Activity
MDA-MB-231 [9] = test: Induction of apoptosis in human MDA-MB-231 cells assessed as early apoptotic cells at 0.03 uM incubated for 24 hrs by annexin V-FITC and propidium iodide staining based flow cytometry analysis (reference value: 2 %); type: functional
[10] = Acute toxicity in Sprague-Dawley rat assessed as histopathological changes in liver at 100 mg/kg, po administered as single dose measured after 24 hrs by H and E staining based light microscope analysis; type: organism-based; settings: in vivo
Outline: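 Sprague-Dawley rats received a single oral dose of 100 mg/kg in sterile water with 25% (v/v) PEG400 plus 5% DMSO. Organs were examined by histology and immunohistochemistry for pathological changes. Behaviour and side effects were checked daily.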

[11] = Metabolic stability in mouse liver microsomes assessed as parent compound remaining at 1 uM measured after 60 mins in presence of NADPH by HPLC-MS/MS analysis; type: ADME, Microsome; settings: read-out: Stabilty
Outline: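 Compound at 1 μM incubated with 0.5 mg/mL liver microsomes and 1 mM NADPH. Samples taken at 0, 10, 15, 30, 45 and 60 min and quenched with acetonitrile. After centrifugation, supernatant analysed by HPLC-MS/MS, with percent parent remaining relative to the 0 min area.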

[12] = Inhibition of human recombinant EPHB2 A848S/K918E mutant (560 to end residues) using poly(Glu,Tyr)4:1 as substrate incubated for 40 mins in presence of [gamma33P-ATP] by radiometric scintillation counting analysis; outline: as §1
[13] = Acute toxicity in male Sprague-Dawley rat assessed as increase in body weight at 200 mg/kg, po administered as single dose measured after day 9 and monitored every 3 days; type: organism-based; settings: in vivo, 72 h, time >9 day
Outline: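 Sprague-Dawley rats (n = 3) received a single oral dose of 200 mg/kg in sterile water with 25% (v/v) PEG400 plus 5% DMSO. Behaviour and side effects were monitored daily, and average body weight was measured every 3 days.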

[14] = target: Tyrosine-protein kinase receptor TYRO3 (Homo sapiens, UniProt Q06418); test: Inhibition of human recombinant RSE (451 to end residues) using KVEKIGEGTYGVVYK as substrate incubated for 40 mins in presence of [gamma33P-ATP] by radiometric scintillation counting analysis; outline: as §1
Ramos = test: Antiproliferative activity against human Ramos cells assessed as reduction in cell viability incubated for 72 hrs by MTT assay; type: functional, cell-based; outline: as §2
MDA-MB-435 = test: Antitumor activity against human MDA-MB-435 cells xenografted in SCID mouse assessed as tumor growth inhibition administered orally once daily for 21 days and measured every 3 days; type: functional; settings: dose 10-40 mg/kg/day, time 21.0 day
Outline: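 SCID mice (5−6 weeks) injected subcutaneously with 100 μL of cells at 5 × 10^7/mL. At 150−200 mm3 mice randomized, 6 per group. Oral compounds given in water with 25% PEG400 plus 5% DMSO; paclitaxel given 10 mg/kg/week iv. Tumor volume a×b²/2 and body weight measured every 3 days. Inhibition rate (c−d)/c×100% against vehicle control.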

Tyrosine-protein kinase receptor TYRO3, sequence (Q06418 whole entry): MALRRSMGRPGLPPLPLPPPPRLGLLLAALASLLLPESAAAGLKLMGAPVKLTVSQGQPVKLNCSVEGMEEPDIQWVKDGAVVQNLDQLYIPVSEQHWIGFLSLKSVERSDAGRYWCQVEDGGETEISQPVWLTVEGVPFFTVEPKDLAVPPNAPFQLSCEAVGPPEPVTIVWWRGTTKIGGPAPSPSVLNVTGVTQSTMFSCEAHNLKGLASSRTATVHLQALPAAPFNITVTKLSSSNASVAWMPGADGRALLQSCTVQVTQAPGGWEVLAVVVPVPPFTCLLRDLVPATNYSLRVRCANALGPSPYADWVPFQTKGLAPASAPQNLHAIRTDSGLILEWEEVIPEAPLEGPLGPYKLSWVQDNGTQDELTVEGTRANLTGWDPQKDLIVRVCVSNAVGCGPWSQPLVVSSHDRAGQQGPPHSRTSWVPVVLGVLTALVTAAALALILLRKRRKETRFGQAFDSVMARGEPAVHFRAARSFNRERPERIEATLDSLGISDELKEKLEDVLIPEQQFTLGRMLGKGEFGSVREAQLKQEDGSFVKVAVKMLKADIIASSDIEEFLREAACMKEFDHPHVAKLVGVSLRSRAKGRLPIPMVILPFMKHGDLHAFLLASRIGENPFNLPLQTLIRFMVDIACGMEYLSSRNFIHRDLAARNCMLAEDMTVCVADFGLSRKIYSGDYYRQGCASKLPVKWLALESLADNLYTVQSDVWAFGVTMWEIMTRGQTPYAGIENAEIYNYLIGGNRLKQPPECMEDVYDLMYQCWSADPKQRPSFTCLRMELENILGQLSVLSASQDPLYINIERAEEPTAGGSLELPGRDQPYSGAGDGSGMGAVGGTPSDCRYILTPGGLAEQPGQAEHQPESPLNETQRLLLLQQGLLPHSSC
BDNF/NT-3 growth factors receptor, sequence (Q16620 whole entry): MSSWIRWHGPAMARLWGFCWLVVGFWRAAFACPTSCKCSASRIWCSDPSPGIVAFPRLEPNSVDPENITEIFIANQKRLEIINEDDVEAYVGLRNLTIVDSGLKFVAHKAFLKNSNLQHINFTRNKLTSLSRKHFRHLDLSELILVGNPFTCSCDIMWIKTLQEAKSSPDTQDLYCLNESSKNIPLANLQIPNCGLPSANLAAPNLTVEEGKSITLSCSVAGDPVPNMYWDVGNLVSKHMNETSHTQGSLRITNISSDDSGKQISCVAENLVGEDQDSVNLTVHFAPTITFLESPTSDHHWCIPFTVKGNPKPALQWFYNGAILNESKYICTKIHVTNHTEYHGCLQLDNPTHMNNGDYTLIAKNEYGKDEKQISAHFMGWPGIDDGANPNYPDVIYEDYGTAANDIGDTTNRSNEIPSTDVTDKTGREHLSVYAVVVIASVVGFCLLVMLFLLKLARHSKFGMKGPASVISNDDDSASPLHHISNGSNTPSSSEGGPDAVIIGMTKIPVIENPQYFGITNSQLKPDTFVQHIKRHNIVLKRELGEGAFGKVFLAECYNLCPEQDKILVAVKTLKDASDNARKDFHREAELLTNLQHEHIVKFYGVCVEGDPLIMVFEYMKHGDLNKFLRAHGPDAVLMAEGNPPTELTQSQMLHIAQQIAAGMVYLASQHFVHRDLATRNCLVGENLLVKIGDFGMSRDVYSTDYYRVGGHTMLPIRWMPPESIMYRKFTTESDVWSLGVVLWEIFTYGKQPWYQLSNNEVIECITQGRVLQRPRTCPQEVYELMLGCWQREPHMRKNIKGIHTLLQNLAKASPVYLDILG
Ribosomal protein S6 kinase alpha-3, sequence (P51812 whole entry): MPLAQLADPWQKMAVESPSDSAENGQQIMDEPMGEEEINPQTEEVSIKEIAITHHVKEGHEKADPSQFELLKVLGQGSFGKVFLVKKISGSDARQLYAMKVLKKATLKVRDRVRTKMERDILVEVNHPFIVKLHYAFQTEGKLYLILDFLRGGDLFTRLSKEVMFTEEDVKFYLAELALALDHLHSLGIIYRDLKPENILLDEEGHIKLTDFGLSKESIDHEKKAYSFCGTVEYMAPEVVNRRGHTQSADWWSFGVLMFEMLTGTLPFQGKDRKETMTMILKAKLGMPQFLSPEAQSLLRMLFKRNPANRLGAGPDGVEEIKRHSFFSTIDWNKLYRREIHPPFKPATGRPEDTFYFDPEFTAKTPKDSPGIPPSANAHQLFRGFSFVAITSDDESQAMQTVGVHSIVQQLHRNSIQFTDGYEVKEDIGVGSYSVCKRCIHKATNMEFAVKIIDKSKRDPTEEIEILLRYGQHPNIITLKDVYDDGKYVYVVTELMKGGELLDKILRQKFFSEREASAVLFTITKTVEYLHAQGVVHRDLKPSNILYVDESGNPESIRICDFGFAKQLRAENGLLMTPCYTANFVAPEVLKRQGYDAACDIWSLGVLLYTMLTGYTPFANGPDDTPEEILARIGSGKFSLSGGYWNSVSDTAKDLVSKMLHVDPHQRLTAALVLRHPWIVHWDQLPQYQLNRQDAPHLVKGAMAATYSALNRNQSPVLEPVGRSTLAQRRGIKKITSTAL
Fibroblast growth factor receptor 2, sequence (P21802 22-821 N549H limits assumed): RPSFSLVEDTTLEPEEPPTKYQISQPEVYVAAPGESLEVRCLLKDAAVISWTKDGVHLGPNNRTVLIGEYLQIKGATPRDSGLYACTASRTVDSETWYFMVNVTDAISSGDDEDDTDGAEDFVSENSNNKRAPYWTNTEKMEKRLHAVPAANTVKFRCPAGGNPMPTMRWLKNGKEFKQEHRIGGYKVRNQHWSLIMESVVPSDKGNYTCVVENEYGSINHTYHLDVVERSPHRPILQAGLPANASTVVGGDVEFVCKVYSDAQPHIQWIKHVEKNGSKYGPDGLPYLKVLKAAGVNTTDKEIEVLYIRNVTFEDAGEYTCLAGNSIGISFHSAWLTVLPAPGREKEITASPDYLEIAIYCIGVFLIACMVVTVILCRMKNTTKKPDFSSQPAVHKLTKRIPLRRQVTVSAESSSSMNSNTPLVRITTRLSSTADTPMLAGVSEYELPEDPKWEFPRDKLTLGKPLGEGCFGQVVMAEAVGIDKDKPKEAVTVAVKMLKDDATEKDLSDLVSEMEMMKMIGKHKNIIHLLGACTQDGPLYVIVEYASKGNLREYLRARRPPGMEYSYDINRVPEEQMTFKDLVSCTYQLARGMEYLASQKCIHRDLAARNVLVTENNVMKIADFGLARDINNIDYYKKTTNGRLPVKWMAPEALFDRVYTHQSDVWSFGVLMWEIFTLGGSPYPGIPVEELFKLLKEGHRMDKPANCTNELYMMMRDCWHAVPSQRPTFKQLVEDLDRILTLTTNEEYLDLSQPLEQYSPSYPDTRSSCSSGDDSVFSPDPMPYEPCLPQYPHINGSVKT

Cc1ccc(NC(=O)c2ccc(C)c(C(F)(F)F)c2)cc1C#Cc1nn([C@H]2CC[C@H](O)CC2)c2ncnc(N)c12
IC50 [1]: > 10000 nM | IC50 (MIA PaCa-2): < 600 nM | IC50 [2]: 40 nM | Activity (MDA-MB-231 [3]): 5.05% | Activity [4]: Non-Toxic | inhibition (Mus musculus): Active | IC50 (MDA-MB-415): 10000 nM | IC50 [5]: 899 nM | IC50 (HT-29): 231 nM | IC50 [6]: 8 nM | AUC(0-t) [7]: 2860 ng·h/mL | IC50 (PC-9): 152 nM | mortality at 360 h [8]: 0% | Activity (MDA-MB-231 [9]): 8.02% | Activity [10]: Non-Toxic | remaining at 1 h, 1 µM [11]: > 90% | IC50 [12]: 33 nM | Activity [13]: Non-Toxic | IC50 [14]: 351 nM | IC50 (Ramos): 10000 nM | Activity (MDA-MB-435): Dose-dependent effect

From ChEMBL document CHEMBL4765233, “From Lead to Drug Candidate: Optimization of 3-(Phenylethynyl)-1H-pyrazolo[3,4-d]pyrimidin-4-amine Derivatives as Agents for the Treatment of Triple Negative Breast Cancer” (J Med Chem, 2016)
